SMILES strings stand for the structures.

The first assay deals with T1, 3-hydroxy-3-methylglutaryl-coenzyme A reductase (Homo sapiens, UniProt P04035).
T1 sequence (P04035 whole entry): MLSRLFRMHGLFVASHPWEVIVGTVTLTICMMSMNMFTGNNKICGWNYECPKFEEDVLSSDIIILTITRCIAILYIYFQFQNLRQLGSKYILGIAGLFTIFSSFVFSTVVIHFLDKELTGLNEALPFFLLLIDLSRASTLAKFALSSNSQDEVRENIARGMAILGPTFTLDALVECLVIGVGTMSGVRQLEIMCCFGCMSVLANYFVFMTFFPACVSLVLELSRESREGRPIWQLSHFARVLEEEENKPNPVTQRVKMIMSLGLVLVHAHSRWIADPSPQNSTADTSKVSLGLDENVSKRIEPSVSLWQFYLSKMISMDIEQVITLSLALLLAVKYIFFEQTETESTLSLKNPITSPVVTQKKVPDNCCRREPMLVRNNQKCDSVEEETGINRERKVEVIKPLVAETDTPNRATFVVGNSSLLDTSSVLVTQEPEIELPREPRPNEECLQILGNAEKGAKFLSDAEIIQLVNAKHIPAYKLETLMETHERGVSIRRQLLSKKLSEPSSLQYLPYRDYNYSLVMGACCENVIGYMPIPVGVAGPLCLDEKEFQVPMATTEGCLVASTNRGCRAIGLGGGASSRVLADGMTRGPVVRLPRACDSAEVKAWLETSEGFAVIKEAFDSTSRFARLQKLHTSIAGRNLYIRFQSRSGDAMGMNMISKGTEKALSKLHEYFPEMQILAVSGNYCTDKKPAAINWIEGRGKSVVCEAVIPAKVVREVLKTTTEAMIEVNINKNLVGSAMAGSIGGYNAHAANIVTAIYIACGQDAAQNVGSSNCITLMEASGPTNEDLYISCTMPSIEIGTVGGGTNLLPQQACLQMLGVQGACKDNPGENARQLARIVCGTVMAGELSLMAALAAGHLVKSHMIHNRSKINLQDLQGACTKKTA
The experiment in a line: ChEBML_80349. The text has this:
(§1) Tested in vitro for the inhibition of HMG-CoA reductase from partially purified microsomal preparations.
On to `CC(C)c1nn(-c2ccccn2)c(-c2ccc(F)cc2)c1CCC(O)C[C@@H](O)CC(=O)O` (some centres undefined), for which the IC50 (commonly the concentration at which inhibition is half-maximal) is 0.11 µM.
Compound `O=C(O)C[C@H](O)C[C@H](O)/C=C/c1c(C(F)(F)F)nn(-c2ccccn2)c1-c1ccc(F)cc1` registered an IC50 of 0.017 µM.
For `CC(C)c1nn(-c2cnccn2)c(-c2ccc(F)cc2)c1/C=C/[C@@H](O)C[C@@H](O)CC(=O)O`, the IC50 turned out to be 0.007 µM.
On to `CC(C)c1nn(-c2ccccc2)c(-c2ccc(F)cc2)c1CCC(O)C[C@@H](O)CC(=O)O` (some centres undefined), for which half-maximal inhibition (IC50) required 0.04 µM.
For `CC(C)c1nn(-c2ccc3ccccc3n2)c(-c2ccc(F)cc2)c1/C=C/[C@@H](O)C[C@@H](O)CC(=O)O`, half-maximal inhibition (IC50) was put at 0.062 µM.
`CC(C)c1nn(-c2nc3ccccc3s2)c(-c2ccc(F)cc2)c1/C=C/[C@@H](O)C[C@@H](O)CC(=O)O` had an IC50 of 0.059 µM.
The same measure, in the same setting: next, `CC(C)c1nn(-c2ccccc2)c(-c2ccc(F)cc2)c1/C=C/[C@@H](O)C[C@@H](O)CC(=O)O`: 0.007 µM; `CC[C@H](C)C(=O)O[C@H]1C[C@@H](C)C=C2C=C[C@H](C)[C@H](CCC(O)C[C@@H](O)CC(=O)O)[C@H]21` (some centres undefined): 0.02 µM.

A further assay concerns the target T1, 3-hydroxy-3-methylglutaryl-coenzyme A reductase. Described as §1. Put shortly: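 Lactones saponified to the 3,5-dihydroxy acids before assay. Inhibition of partially purified microsomal HMG-CoA reductase. Each inhibitor concentration assayed in triplicate.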
With `CC(C)c1nn(-c2ccccn2)c(-c2ccc(F)cc2)c1/C=C/[C@@H](O)C[C@@H](O)CC(=O)O`, the half-inhibitory concentration (IC50) is 0.024 µM.

These data come from BindingDB's records for doi:10.1021/jm00089a022 (Warner-Lambert, 1992).
